Only some compounds are listed: those with a hit (about 2.2% of all), similar ones and a draw of the others.
Ba/F3 V617F tox = reduce viability of Ba/F3 cells dependent on JAK2V617F; inhibition, % at 5.6 µM; AID 1446; Ba/F3 EpoR-JAK2V617F viability, ATP luminescence; actives 1.1% (n = 220,000);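 active = inhibition above the campaign mean plus 3 SD over all tested compounds, cut at about 24% in these data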;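 also: cytokine-independent growth of Ba/F3 cells driven by EpoR plus mutant JAK2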
MT stabilize HCS = microtubule stabilization, imaging screen; % tubulin-high responders, % at 10 µM; AID 2205; HeLa tubulin immunostaining HCS, 24 h; share of cells brighter than vehicle mean+2SD; actives 0.83% (n = 200,000);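 active = plate Z-score above 3 for both tubulin-high and condensed-nucleus cell shares, with cell loss under 80%, at 10 µM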;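 also: anti alpha tubulin signal scored within the nucleus-defined area of each cell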
BaF3 parental = counter-screen for JAK2V617F inhibitors: parental Ba/F3 viability inhibitors. AID 1486. CellTiter-Glo ATP luminescence. inhibition, % at 5.6 µM. actives 1.1% (n = 220,000);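 active = inhibition above a per-campaign cutoff, the mean inhibition of all tested compounds plus 3 SD, cut at about 27% in these data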
APP 5UTR inh = APP translation inhibition. SH-SY5Y APP 5'UTR-luciferase reporter, luminescence. inhibition, % at 2 µM. actives 0.82% (n = 190,000). AID 1285;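 active = inhibition above a set limit, derived from the sample mean plus 3 SD, cut at about 45% in these data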
IEC-6 tox = IEC-6 cytotoxicity, counter-screen for KLF5 inhibitors. luminescence viability. inhibition, % at 5 µM. actives 0.78% (n = 290,000); in the data active = inhibition above about 22%
bCat nuc transl = beta-catenin nuclear translocation modulation; HeLa beta-catenin nuclear translocation, immunofluorescence imaging; AID 1665; nuclear translocation activity, % at 5 µM; actives 0.3% (n = 190,000);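 active = nuclear translocation activity above 50% at 5 µM, with a well cell count of 50 or more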;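 also: per-cell ratio of nuclear to cytoplasmic median beta-catenin stain intensity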
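Signal – beta-catenin immunofluorescence imaging with DAPI · Test system – human HeLa cell line · Dosing – 5 µM primary single dose, 0.1% DMSO, 0.02–20 µM confirmation series · Measure – % activation, nuclear-to-cytoplasmic median beta-catenin signal ratio per cell · Incubation – 24 h compound exposure at 37°C, 5% CO2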
Of the large screens only hits and unclear results are named; the others gave an inactive call.

CN(C)N1C(N)=C(C#N)C(c2cccc3ccccc23)C2=C1CC(c1ccccc1)CC2=O (centres undefined)	MT stabilize HCS 11.9
N#CC1=C(N)Oc2cc(N)ccc2C1c1cccnc1 (centres undefined)	MT stabilize HCS 23.8
Cc1ccccc1Cn1ccc(NC(=O)CCSc2nc(-c3ccco3)cc(C(F)(F)F)n2)n1	none (no result: bCat nuc transl)
COCCNC(=O)CN1N=C(c2ccc(OC)cc2)CCC1=O	none (no result: Ba/F3 V617F tox, MT stabilize HCS, BaF3 parental, APP 5UTR inh, bCat nuc transl)
C[n+]1ccc(/C=C/c2ccc(Br)cc2)cc1	Ba/F3 V617F tox 79.1, BaF3 parental 83.4 (no result: bCat nuc transl)
C/C(CCC(C)C)=N\NC(=O)COc1ccccc1-c1ccccc1	APP 5UTR inh 94
Cc1ccc(C(=O)C[n+]2cc(Br)cc(Br)c2)cc1[N+](=O)[O-]	none
CC1CCN(CCOc2ccc(OCc3ccccc3)cc2)CC1	none
c1ccc(-n2cnc3cc(NCc4cccs4)ccc32)cc1	MT stabilize HCS 41
CC(C)S(=O)(=O)c1csc(NC(=O)Nc2ccc(Cl)cc2)c1	none (no result: MT stabilize HCS, APP 5UTR inh)
CCOc1cc(C2C3=C(CCCC3=O)N(C)C3=C2C(=O)CCC3)cc(Cl)c1O	Ba/F3 V617F tox 58, BaF3 parental 58
CCN(CC)S(=O)(=O)c1ccc(N/N=C(\C)c2ccncc2)nc1	none (no result: Ba/F3 V617F tox, MT stabilize HCS, BaF3 parental, APP 5UTR inh, bCat nuc transl)
COc1ccccc1-c1cc(C(F)(F)F)nc(S(C)(=O)=O)n1	none (no result: bCat nuc transl)
Cc1ccc(C)c(N(C(=O)c2csnn2)C(C(=O)NC2CCCCC2)c2cccnc2)c1 (centres undefined)	none (no result: Ba/F3 V617F tox, MT stabilize HCS, BaF3 parental, APP 5UTR inh, bCat nuc transl)
COc1ccccc1N=c1oc2cc(O)ccc2cc1C(N)=O	Ba/F3 V617F tox 31.8, BaF3 parental 34.2
CCOc1ccc(NC(=O)CCCc2cc(-c3ccc(OCC)cc3)on2)cc1	none
COc1cccc(CNC(=O)C(=O)NCC2OCCCN2S(=O)(=O)c2cc(C)ccc2C)c1 (centres undefined)	none (no result: Ba/F3 V617F tox, MT stabilize HCS, BaF3 parental, APP 5UTR inh, bCat nuc transl)
Cc1cc[n+](C(C)C(=O)c2ccc(-c3ccccc3)cc2)cc1 (centres undefined)	Ba/F3 V617F tox 81.0, BaF3 parental 66.5
CC12CCC(C(=O)OC3CCCCC3)(OC1=O)C2(C)C (centres undefined)	none (no result: Ba/F3 V617F tox, MT stabilize HCS, BaF3 parental, APP 5UTR inh, bCat nuc transl)
CCC(O)CNC(=O)CCc1nnc(C2(c3ccc(Cl)cc3)CCC2)o1 (centres undefined)	none
Cc1cccc(C)c1NC(=O)CSc1nc(-c2ccco2)cc(C(F)(F)F)n1	MT stabilize HCS 41
Cc1cc2ccccn2c1C(=O)c1cccc([N+](=O)[O-])c1	none
COCCNC(=O)NC1(C(F)(F)F)Oc2ccc(Cl)cc2O1 (centres undefined)	Ba/F3 V617F tox 46, BaF3 parental 39
CC1=C(Sc2nc3ccccc3[nH]2)C(=O)NC(C)(C)C1	APP 5UTR inh 48
Cn1cc(/C=N/n2cnc3scc(-c4ccccc4)c3c2=O)c2ccccc21	MT stabilize HCS 28, APP 5UTR inh 92, bCat nuc transl 71
Cc1ccc(C(=O)N/C(=C\c2ccc(-c3ccc(Br)cc3)o2)C(=O)NCCCN(C)C)cc1	BaF3 parental 60.2
O=C(C1c2ccccc2Oc2ccccc21)N1CCN(c2ccc(Cl)cc2)CC1	MT stabilize HCS 33 (no result: bCat nuc transl)
CCCC(=O)NC(c1ccccc1OC)c1ccc2cccnc2c1O (centres undefined)	Ba/F3 V617F tox 102, BaF3 parental 101, APP 5UTR inh 75, IEC-6 tox 101
O=C(CCCSc1nc2ccccc2[nH]1)N1CCN(c2ccc([N+](=O)[O-])cc2)CC1	none
COc1cc(C2Sc3ccccc3NC3=C2C(=O)OC3)cc(OC)c1OC (centres undefined)	MT stabilize HCS 39.6
c1ccc(C[n+]2cccc(-c3ccccc3)c2)cc1	Ba/F3 V617F tox 65, BaF3 parental 64
COc1cc2c(=O)n(CC3CCCO3)c(=O)n(CC(=O)Nc3ccccc3)c2cc1OC (centres undefined)	none (no result: Ba/F3 V617F tox, MT stabilize HCS, BaF3 parental, APP 5UTR inh, bCat nuc transl)
Cn1c(=O)n(C)c2cc(NS(=O)(=O)c3ccc(C(C)(C)C)cc3)ccc21	BaF3 parental 30
CCC(=O)NC(c1cccs1)c1ccc2cccnc2c1O (centres undefined)	Ba/F3 V617F tox 77, BaF3 parental 59, APP 5UTR inh 85, IEC-6 tox 28
CCC(=O)Nc1ccc(NC(=O)CSc2nc3cc4c(cc3cc2C)CCC4)cc1	none
O=C(NCc1cccnc1)NC1(C(F)(F)F)Oc2ccc(Cl)cc2O1 (centres undefined)	Ba/F3 V617F tox 52, BaF3 parental 39
Cc1cc(-c2ccc(C(C)C)c(S(=O)(=O)N3CC(=O)Nc4ccccc43)c2)on1	none (no result: Ba/F3 V617F tox, MT stabilize HCS, BaF3 parental, APP 5UTR inh, bCat nuc transl)
CCNc1ccc(C(=O)OCC(=O)N(Cc2ccccc2)C(C)(C)C)cc1[N+](=O)[O-]	none
CCC1(C)Cc2c(sc3c2c2ncnn2c2nnc(SCC(=O)NCc4ccco4)n32)CO1 (centres undefined)	MT stabilize HCS 13.3
CN(CCC#N)C(=O)c1ccc(CNS(=O)(=O)c2ccc(F)cc2)cc1	none (no result: APP 5UTR inh)
CCOc1ccc(-c2cc(CCCC(=O)Nc3cccc(OC)c3)no2)cc1	MT stabilize HCS 23, APP 5UTR inh 80, bCat nuc transl 100
Cc1cc(NC(=O)NC2(C(F)(F)F)Oc3ccc(Cl)cc3O2)no1 (centres undefined)	Ba/F3 V617F tox 51, BaF3 parental 28
COc1ccc(-c2cc3nc4n(c(=O)c3s2)CCC4)cc1	none (no result: bCat nuc transl)
Cc1nc(NC2=NCN(Cc3ccc4c(c3)OCO4)CN2)nc2ccccc12	none (no result: Ba/F3 V617F tox, MT stabilize HCS, BaF3 parental, APP 5UTR inh, IEC-6 tox)
Cc1ccsc1C1C=C(c2cccc(Br)c2)Nc2ncnn21 (centres undefined)	none
CC(C)Oc1ncnc2c1[nH]c1ccccc12	BaF3 parental 36.3 (no result: MT stabilize HCS, APP 5UTR inh)
Cc1ccc(NS(=O)(=O)c2ccc3c(c2)n(C)c(=O)n3C)cc1	none (no result: Ba/F3 V617F tox, MT stabilize HCS, BaF3 parental, APP 5UTR inh, bCat nuc transl)
Cc1cccc(N2CCN(C(=S)c3ccc(-c4ccccc4[N+](=O)[O-])o3)CC2)c1	MT stabilize HCS 23
COc1ccc2[nH]c3c(NCCC4=CCCCC4)ncnc3c2c1	Ba/F3 V617F tox 63.8, BaF3 parental 75.1
O=C(N/N=C/c1ccc(Cl)cc1)c1cc2c(s1)-c1ccccc1CC2	MT stabilize HCS 35
Cc1cc([N+](=O)[O-])ccc1NC(=O)c1csc(C)c1C	none (no result: Ba/F3 V617F tox, MT stabilize HCS, BaF3 parental, APP 5UTR inh, bCat nuc transl)
COC(=O)c1ccc(CN2C(=O)C(C)N(C(=O)c3c(F)cccc3F)c3ccccc32)cc1 (centres undefined)	none (no result: Ba/F3 V617F tox, MT stabilize HCS, BaF3 parental, APP 5UTR inh, bCat nuc transl)
S=C(Nc1ccc(Cl)cc1)c1nc2ccccc2s1	none
COc1ccc(OC)c(NC(=O)Cc2coc3ccc4ccccc4c23)c1	APP 5UTR inh 68
Nc1nc(Cl)nc(N(c2ccccc2)c2ccccc2)n1	none
CC(=O)Nc1ccc(S(=O)(=O)N(Cc2ccccc2)C(C)C)cc1	Ba/F3 V617F tox 32, BaF3 parental 50
COc1ccccc1C(=O)N1c2ccccc2Sc2ccccc21	MT stabilize HCS 10.9
Cc1cc(NS(=O)(=O)c2ccc(NC(=O)CSc3nc4ncccc4[nH]3)cc2)nc(C)n1	none (no result: MT stabilize HCS, APP 5UTR inh)
O=C(NCCCN1CCOCC1)C(=O)N/N=C/c1c2ccccc2cc2ccccc12	MT stabilize HCS 21.5
C/C(=C\C(=O)c1ccc(Cl)cc1)Nc1ccc(N2CCOCC2)cc1	Ba/F3 V617F tox 33.3, BaF3 parental 28.2 (no result: bCat nuc transl)
CC1(CCC(=O)N2CCCC(N3CCN(c4cccc(C(F)(F)F)c4)CC3)C2)CC1 (centres undefined)	none (no result: Ba/F3 V617F tox, MT stabilize HCS, BaF3 parental, APP 5UTR inh, bCat nuc transl)
COc1cc(C(=O)NNC(=S)NCc2ccco2)cc(OC)c1OC	BaF3 parental 90

Bioassay records: PubChem BioAssay, several laboratories
